Active and inactive are the calls of the source. The calls are words filed in the database; no cut-off is given here.
Key:
[1] = target: T1, Fatty-acid amide hydrolase 1 (Rattus norvegicus) (UniProt P97612); assay: Ratio of Kinact to Ki for histidine6-tagged rat FAAH
T1 sequence (whole entry): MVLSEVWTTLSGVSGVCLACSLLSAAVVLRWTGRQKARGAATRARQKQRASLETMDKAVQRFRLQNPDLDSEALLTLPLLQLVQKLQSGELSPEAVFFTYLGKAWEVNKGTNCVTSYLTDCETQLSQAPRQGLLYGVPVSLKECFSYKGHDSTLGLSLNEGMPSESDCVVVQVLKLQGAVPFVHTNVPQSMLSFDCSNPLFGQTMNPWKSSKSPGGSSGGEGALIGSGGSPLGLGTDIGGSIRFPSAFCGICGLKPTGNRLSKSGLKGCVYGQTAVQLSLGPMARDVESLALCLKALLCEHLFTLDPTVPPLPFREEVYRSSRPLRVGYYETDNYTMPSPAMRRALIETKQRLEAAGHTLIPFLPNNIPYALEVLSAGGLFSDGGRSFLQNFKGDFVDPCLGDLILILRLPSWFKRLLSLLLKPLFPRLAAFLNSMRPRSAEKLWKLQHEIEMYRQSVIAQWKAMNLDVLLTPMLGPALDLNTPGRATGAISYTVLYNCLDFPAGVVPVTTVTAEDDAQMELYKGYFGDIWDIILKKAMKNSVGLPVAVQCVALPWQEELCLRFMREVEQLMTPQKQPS
Summary of the method: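 Rat FAAH construct: aa 30–579, N-terminal transmembrane-deleted, N-terminal His6 tag, E. coli-expressed and purified to >95% purity. Activity read by a GDH-coupled enzyme assay in 384-well plates. Second-order kinact/Ki was derived from the linear slope of kobs versus [I], correcting with (1+[S]/Km).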

[2] = target: T2, Fatty-acid amide hydrolase 1 (Homo sapiens) (UniProt O00519); assay: Ratio of Kinact to Ki for histidine6-tagged human FAAH
T2 sequence (whole entry): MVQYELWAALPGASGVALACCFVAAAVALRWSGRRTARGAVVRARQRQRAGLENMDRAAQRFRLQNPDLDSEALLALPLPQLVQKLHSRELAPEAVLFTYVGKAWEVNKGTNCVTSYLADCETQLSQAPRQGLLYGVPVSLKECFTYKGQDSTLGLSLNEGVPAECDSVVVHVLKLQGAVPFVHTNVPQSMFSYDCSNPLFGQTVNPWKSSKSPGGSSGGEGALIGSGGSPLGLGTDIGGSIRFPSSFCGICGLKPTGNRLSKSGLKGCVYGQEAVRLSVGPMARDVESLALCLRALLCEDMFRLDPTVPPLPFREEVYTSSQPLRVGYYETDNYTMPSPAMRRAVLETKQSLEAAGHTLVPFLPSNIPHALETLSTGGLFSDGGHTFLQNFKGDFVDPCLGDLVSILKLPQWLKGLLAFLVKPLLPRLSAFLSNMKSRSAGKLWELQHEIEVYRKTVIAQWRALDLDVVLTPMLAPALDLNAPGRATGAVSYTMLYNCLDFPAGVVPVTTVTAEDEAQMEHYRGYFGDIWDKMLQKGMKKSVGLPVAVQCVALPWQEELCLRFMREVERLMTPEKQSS
Summary of the method: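 Human FAAH construct: aa 32–579, N-terminal transmembrane-deleted, N-terminal His6 tag, expressed in E. coli and purified to >95% by SDS–PAGE. Potency measured as kinact/Ki in a GDH-coupled FAAH assay in 384-well format. kobs was plotted against [I]; kinact/Ki came from the slope kinact/[Ki(1+[S]/Km)].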

[3] = target: T2, Fatty-acid amide hydrolase 1 (Homo sapiens); assay: Inhibition of histidine6-tagged FAAH from human heart proteomes at 10 to 100 uM
Summary of the method: (§1)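 Competitive activity-based protein profiling with FP probe labeling of serine hydrolases. Proteomes used: soluble mouse liver, mouse kidney, human liver and human heart, plus human brain membrane. Compounds tested at 100 μM, reference at 10 and 100 μM. Inhibited bands were read by gel; FAAH and off-target labeling were judged by band loss.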

[4] = target: T2, Fatty-acid amide hydrolase 1 (Homo sapiens); assay: Inhibition of histidine6-tagged FAAH from human brain proteomes at 10 to 100 uM; summary of the method: as §1
[5] = target: T2, Fatty-acid amide hydrolase 1 (Homo sapiens); assay: Inhibition of histidine6-tagged FAAH from human liver proteomes at 10 to 100 uM; summary of the method: as §1
[6] = target: T3, Fatty-acid amide hydrolase 1 (Mus musculus) (UniProt O08914); assay: Inhibition of histidine6-tagged FAAH from mouse liver proteomes at 10 to 100 uM; summary of the method: as §1
T3 sequence (whole entry): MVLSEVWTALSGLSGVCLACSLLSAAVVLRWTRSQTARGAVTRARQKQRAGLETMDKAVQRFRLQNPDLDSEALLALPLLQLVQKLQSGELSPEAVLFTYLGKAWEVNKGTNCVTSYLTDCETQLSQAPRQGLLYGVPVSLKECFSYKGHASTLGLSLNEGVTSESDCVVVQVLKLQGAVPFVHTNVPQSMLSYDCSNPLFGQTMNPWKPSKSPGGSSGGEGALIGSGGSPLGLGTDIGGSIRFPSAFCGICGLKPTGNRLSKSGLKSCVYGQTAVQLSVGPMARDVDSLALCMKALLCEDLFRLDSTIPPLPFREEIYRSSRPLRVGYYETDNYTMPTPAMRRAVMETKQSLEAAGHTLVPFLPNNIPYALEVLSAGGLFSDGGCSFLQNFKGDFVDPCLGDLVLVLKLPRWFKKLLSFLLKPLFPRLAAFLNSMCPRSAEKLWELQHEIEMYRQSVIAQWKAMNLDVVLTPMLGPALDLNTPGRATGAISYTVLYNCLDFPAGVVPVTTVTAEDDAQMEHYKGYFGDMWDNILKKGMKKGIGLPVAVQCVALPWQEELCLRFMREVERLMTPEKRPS

[7] = target: T3, Fatty-acid amide hydrolase 1 (Mus musculus); assay: Inhibition of histidine6-tagged FAAH from mouse kidney proteomes at 10 to 100 uM; type: tissue-based; summary of the method: as §1

| Compound | Ratio [1] | Ratio [2] | other results |
| --- | --- | --- | --- |
| Cc1c(CN2CCN(C(=O)NC(C)(C)C)CC2)sc2ccccc12 | < 10 M⁻¹ s⁻¹ | < 10 M⁻¹ s⁻¹ |  |
| CCN(CC)c1ccc(NC(=O)N2CCN(Cc3sc4ccccc4c3C)CC2)cn1 | 1430 M⁻¹ s⁻¹ | 1560 M⁻¹ s⁻¹ |  |
| Cc1c(CN2CCN(C(=O)Nc3cccnc3)CC2)sc2ccc(F)cc12 | 779 M⁻¹ s⁻¹ | 3130 M⁻¹ s⁻¹ |  |
| CNc1ccc(NC(=O)N2CCN(Cc3sc4ccccc4c3C)CC2)cn1 | 635 M⁻¹ s⁻¹ | 1000 M⁻¹ s⁻¹ |  |
| Cc1c(CC2CCN(C(=O)Nc3cccnc3)CC2)sc2cccc(F)c12 | 1550 M⁻¹ s⁻¹ | 4150 M⁻¹ s⁻¹ |  |
| CCc1c(CC2CCN(C(=O)Nc3cccnc3)CC2)sc2ccccc12 | 1010 M⁻¹ s⁻¹ | 1670 M⁻¹ s⁻¹ |  |
| O=C(Nc1cccnc1)N1CCN(Cc2cc3ccccc3s2)CC1 | 174 M⁻¹ s⁻¹ | 695 M⁻¹ s⁻¹ |  |
| Cc1c(C(O)C2CCN(C(=O)Nc3cccnc3)CC2)sc2ccccc12 (racemic) | 79 M⁻¹ s⁻¹ | 200 M⁻¹ s⁻¹ |  |
| COc1ccc2sc(CN3CCN(C(=O)Nc4cccnc4)CC3)c(C)c2c1 | 500 M⁻¹ s⁻¹ | 1380 M⁻¹ s⁻¹ |  |
| CCc1c(CN2CCN(C(=O)Nc3cccnc3)CC2)sc2ccccc12 | 774 M⁻¹ s⁻¹ | 1400 M⁻¹ s⁻¹ |  |
| Cc1c(CN2CCN(C(=O)NC(C)C)CC2)sc2ccccc12 | < 10 M⁻¹ s⁻¹ | 70 M⁻¹ s⁻¹ |  |
| Cc1c(CN2CCN(C(=O)Nc3cccnc3)CC2)sc2cccc(F)c12 | 1200 M⁻¹ s⁻¹ | 3320 M⁻¹ s⁻¹ |  |
| Cc1c(C(C)C2CCN(C(=O)Nc3cccnc3)CC2)sc2ccccc12 (racemic) | 48 M⁻¹ s⁻¹ | 114 M⁻¹ s⁻¹ |  |
| Cc1noc(NC(=O)N2CCN(Cc3sc4ccccc4c3C)CC2)c1C | 1430 M⁻¹ s⁻¹ | 1560 M⁻¹ s⁻¹ |  |
| Cc1c(CN2CCN(C(=O)Nc3ccc(C(F)(F)F)nc3)CC2)sc2ccccc12 | < 10 M⁻¹ s⁻¹ | 42 M⁻¹ s⁻¹ |  |
| Cc1ccc2c(Cl)c(CN3CCN(C(=O)Nc4ccc(C)nc4)CC3)sc2c1 | 14 M⁻¹ s⁻¹ | 73 M⁻¹ s⁻¹ |  |
| NC(=O)c1cccc(-c2cccc(OC(=O)NC3CCCCC3)c2)c1 |  |  | inhibition [3]: Active; inhibition [4]: Active; inhibition [5]: Active; inhibition [6]: Active; inhibition [7]: Active |
| Cc1ccc2sc(CC3CCN(C(=O)Nc4cccnc4)CC3)c(C)c2c1 | 482 M⁻¹ s⁻¹ | 3020 M⁻¹ s⁻¹ |  |
| CCCCNC(=O)N1CCN(Cc2sc3ccccc3c2C)CC1 | 13 M⁻¹ s⁻¹ | 44 M⁻¹ s⁻¹ |  |
| Cc1ccc2sc(CN3CCN(C(=O)Nc4ccc(C)nc4)CC3)c(C)c2c1 | 183 M⁻¹ s⁻¹ | 1170 M⁻¹ s⁻¹ |  |
| Cc1c(CN2CCN(C(=O)NC3CCCCC3)CC2)sc2ccccc12 | < 10 M⁻¹ s⁻¹ | < 10 M⁻¹ s⁻¹ |  |
| C=C(c1sc2ccccc2c1C)C1CCN(C(=O)Nc2cccnc2)CC1 | 991 M⁻¹ s⁻¹ | 5440 M⁻¹ s⁻¹ |  |
| Cc1c(C(C)C2CCN(C(=O)Nc3cccnc3)CC2)sc2ccccc12 (stereo in doubt; 17-E2) | 110 M⁻¹ s⁻¹ | 617 M⁻¹ s⁻¹ |  |
| Cc1c(CN2CCN(C(=O)NCc3ccccc3)CC2)sc2ccccc12 | < 10 M⁻¹ s⁻¹ | < 10 M⁻¹ s⁻¹ |  |
| Cc1c(CN2CCN(C(=O)Nc3ccc(Oc4cccnc4)nc3)CC2)sc2ccccc12 | < 10 M⁻¹ s⁻¹ | < 10 M⁻¹ s⁻¹ |  |
| Cc1c(C(C)C2CCN(C(=O)Nc3cccnc3)CC2)sc2ccccc12 (stereo in doubt; 17-E1) | < 10 M⁻¹ s⁻¹ | 34 M⁻¹ s⁻¹ |  |
| Cc1ccc(NC(=O)N2CCN(Cc3sc4ccc(F)cc4c3C)CC2)cn1 | 260 M⁻¹ s⁻¹ | 1870 M⁻¹ s⁻¹ |  |

| Compound | Ratio [1] | Ratio [2] | other results |
| --- | --- | --- | --- |
| CNC(=O)CNC(=O)N1CCN(Cc2sc3ccccc3c2C)CC1 | < 10 M⁻¹ s⁻¹ | < 10 M⁻¹ s⁻¹ |  |
| CCc1c(CC2CCN(C(=O)Nc3cccnc3)CC2)sc2ccc(F)cc12 | 1140 M⁻¹ s⁻¹ | 2290 M⁻¹ s⁻¹ |  |
| Cc1c(CC2CCN(C(=O)Nc3cccnc3)CC2)sc2ccccc12 | 2610 M⁻¹ s⁻¹ | 5130 M⁻¹ s⁻¹ |  |
| Cc1c(CN2CCN(C(=O)NCCO)CC2)sc2ccccc12 | < 10 M⁻¹ s⁻¹ | 42 M⁻¹ s⁻¹ |  |
| CCc1c(CN2CCN(C(=O)Nc3cccnc3)CC2)sc2ccc(F)cc12 | 617 M⁻¹ s⁻¹ | 1810 M⁻¹ s⁻¹ |  |
| COc1ccc2c(C)c(CN3CCN(C(=O)Nc4cccnc4)CC3)sc2c1 | 113 M⁻¹ s⁻¹ | 73 M⁻¹ s⁻¹ |  |
| Cc1c(CN2CCN(C(=O)Nc3ccc(N)nc3)CC2)sc2ccccc12 | 762 M⁻¹ s⁻¹ | 1920 M⁻¹ s⁻¹ |  |
| Cc1c(CN2CCN(C(=O)Nc3ccccn3)CC2)sc2ccccc12 | 635 M⁻¹ s⁻¹ | 1000 M⁻¹ s⁻¹ |  |
| Cc1c(CN2CCN(C(=O)Nc3cccnn3)CC2)sc2ccccc12 | 191 M⁻¹ s⁻¹ | 924 M⁻¹ s⁻¹ |  |
| Cc1c(CN2CCN(C(=O)Nc3ccc(Cl)nc3)CC2)sc2ccccc12 | 242 M⁻¹ s⁻¹ | < 10 M⁻¹ s⁻¹ |  |
| Cc1ccc(NC(=O)N2CCN(Cc3sc4ccccc4c3C)CC2)cn1 | 390 M⁻¹ s⁻¹ | 44 M⁻¹ s⁻¹ | inhibition [3]: Active; inhibition [4]: Active; inhibition [5]: Active; inhibition [6]: Active; inhibition [7]: Active |
| Cc1cnc(NC(=O)N2CCN(Cc3sc4ccccc4c3C)CC2)s1 | < 10 M⁻¹ s⁻¹ | < 10 M⁻¹ s⁻¹ |  |
| CC(=O)Nc1ccc(NC(=O)N2CCN(Cc3sc4ccccc4c3C)CC2)cn1 | < 10 M⁻¹ s⁻¹ | < 10 M⁻¹ s⁻¹ |  |
| Cc1c(C(=O)C2CCN(C(=O)Nc3cccnc3)CC2)sc2ccccc12 | 1230 M⁻¹ s⁻¹ | 3600 M⁻¹ s⁻¹ |  |
| Cc1c(CN2CCN(C(=O)Nc3cccnc3)CC2)sc2ccc(C(F)(F)F)cc12 | 219 M⁻¹ s⁻¹ | 1390 M⁻¹ s⁻¹ |  |
| CCNc1ccc(NC(=O)N2CCN(Cc3sc4ccccc4c3C)CC2)cn1 | 191 M⁻¹ s⁻¹ | 924 M⁻¹ s⁻¹ |  |
| Cc1c(CN2CCN(C(=O)Nc3ccccc3)CC2)sc2ccccc12 | 762 M⁻¹ s⁻¹ | 1920 M⁻¹ s⁻¹ |  |
| Cc1c(CN2CCN(C(=O)Nc3ccc(N(C)C)nc3)CC2)sc2ccccc12 | 1080 M⁻¹ s⁻¹ | 2400 M⁻¹ s⁻¹ |  |
| Cc1c(CN2CCN(C(=O)Nc3ccc(Br)nc3)CC2)sc2ccccc12 | 157 M⁻¹ s⁻¹ | 70 M⁻¹ s⁻¹ |  |
| CCOc1ccc2c(C)c(CN3CCN(C(=O)Nc4cccnc4)CC3)sc2c1 | < 10 M⁻¹ s⁻¹ | 14 M⁻¹ s⁻¹ |  |
| Cc1ccc(NC(=O)N2CCN(Cc3sc4ccccc4c3Cl)CC2)cn1 | 133 M⁻¹ s⁻¹ | 900 M⁻¹ s⁻¹ |  |
| Cc1c(CN2CCN(C(=O)Nc3cccnc3)CC2)sc2ccccc12 | 1080 M⁻¹ s⁻¹ | 2400 M⁻¹ s⁻¹ |  |
| Cc1c(CN2CCN(C(=O)Nc3cccnc3)CC2)sc2ccc(Cl)cc12 | 1130 M⁻¹ s⁻¹ | 2820 M⁻¹ s⁻¹ |  |
| Cc1c(CN2CCN(C(=O)Nc3ccc(-c4ccccc4)nc3)CC2)sc2ccccc12 | 1220 M⁻¹ s⁻¹ | < 10 M⁻¹ s⁻¹ |  |
| Cc1ccc(NC(=O)N2CCN(Cc3sc4cccc(F)c4c3C)CC2)cn1 | 758 M⁻¹ s⁻¹ | 1980 M⁻¹ s⁻¹ |  |
| Cc1ccc2sc(CN3CCN(C(=O)Nc4cccnc4)CC3)c(C)c2c1 | 557 M⁻¹ s⁻¹ | 2640 M⁻¹ s⁻¹ |  |

Source: ChEMBL document CHEMBL1152917, “Benzothiophene piperazine and piperidine urea inhibitors of fatty acid amide hydrolase (FAAH)” (2009)
